Drawing on ChEMBL document CHEMBL4480428, “Anti-inflammatory Lathyrane Diterpenoids from Euphorbia lathyris” (J Nat Prod, 2019), this text covers IC50, inhibition and Activity for 17 compounds.

Each structure is given as a SMILES string. Calls of active or inactive are those of the source. The calls are words filed in the database; no cut-off is given here.

The subject of series [1] is RAW264.7. The series is described as follows: Anti-inflammatory activity in mouse RAW264.7 cells assessed as inhibition of LPS-induced nitric oxide production preincubated for 3 hrs followed by LPS-stimulation and measured after 24 hrs by Griess assay. Format: functional, cell-based. The essentials: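 Mouse macrophage RAW264.7 cells (ATCC) grown in DMEM with 10% FBS and penicillin/streptomycin at 37 °C, 5% CO2. Seeded at 5000 cells/well and cultured overnight. Medium replaced with compound-containing medium (0−100 μM) for 3 h, then 1 μg/mL LPS added for 24 h. Supernatant mixed 1:1 with Griess reagent for 10 min at room temperature, absorbance read at 540 nm. Nitrite quantified from a standard curve; IC50 taken from inhibition rates across a concentration gradient.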
(In general: Griess reagent forms a coloured azo dye with nitrite.)

Series [2] concerns RAW264.7. Put plainly: Cytotoxicity against mouse RAW264.7 cells assessed as reduction in cell viability after 24 hrs by CCK8 assay. Format: cell-based. The following applies: RAW264.7, 24 h. The essentials: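 RAW264.7 macrophages cultured in DMEM with 10% FBS and penicillin/streptomycin at 37 °C, 5% CO2. Cells exposed to compound for 24 h. Viability measured by CCK8 kit following the manufacturer's instructions.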
In general terms: Tetrazolium assays rely on reduction of a dye to a coloured formazan, in cell work by metabolically active cells.

Series [3] relates to RAW264.7. The series is described as follows: Anti-inflammatory activity in mouse RAW264.7 cells assessed as inhibition of LPS-induced IL-6 production preincubated for 3 hrs followed by LPS-stimulation and measured after 24 hrs by ELISA. Format: functional, cell-based. The method in brief:
(§1)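 Cells were pretreated with compound at 2.5, 5 or 10 μM for 3 h, then stimulated with 1 μg/mL LPS for 24 h. IL-1β and IL-6 were quantified in collected supernatants by commercial ELISA kits. Significance was assessed against unstimulated, untreated control.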
In general terms: ELISA stands for enzyme-linked immunosorbent assay.

The target in series [4] is T1, NF-kappa-B inhibitor alpha (Mus musculus) (UniProt Q9Z1E3).
T1 sequence (whole entry): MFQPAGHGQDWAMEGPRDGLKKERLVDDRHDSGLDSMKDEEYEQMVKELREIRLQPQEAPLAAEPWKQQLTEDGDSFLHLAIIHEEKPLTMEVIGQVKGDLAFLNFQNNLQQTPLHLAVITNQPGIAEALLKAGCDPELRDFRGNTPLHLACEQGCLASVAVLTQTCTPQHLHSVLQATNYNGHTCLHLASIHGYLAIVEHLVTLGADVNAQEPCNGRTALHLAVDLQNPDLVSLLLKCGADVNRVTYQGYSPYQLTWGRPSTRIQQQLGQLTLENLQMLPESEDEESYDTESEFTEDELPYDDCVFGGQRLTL
The series is described as follows: Inhibition of LPS-induced IkappaBalpha phosphorylation in mouse RAW264.7 cells at 10 uM preincubated for 3 hrs followed by LPS-stimulation and measured by Western blot analysis. It is filed as cell-based. The method in brief: (§2)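 Cells were pretreated with compound for 3 h before LPS addition. Equal protein by BCA went onto 10% SDS-PAGE and nitrocellulose, probed for iNOS, NF-κB, IκBα and p-IκBα with chemiluminescence detection.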

The target in series [5] is T1, NF-kappa-B inhibitor alpha (Mus musculus). The series is described as follows: Inhibition of IkappaBalpha phosphorylation in LPS-induced mouse RAW264.7 cells assessed as reduction in NFkappaB expression preincubated for 3 hrs followed by LPS-stimulation and measured by Western blot analysis. Format: cell-based. The method in brief: as §2
The target is the same in series [6]. Put plainly: Inhibition of IkappaBalpha phosphorylation in LPS-stimulated mouse RAW264.7 cells assessed as reduction in NF-kappaB p65 nuclear translocation at 5 to 10 uM pretreated for 2 hrs followed by LPS-stimulation measured after 12 hrs by DAPI staining based immunofluorescence assay. Format: cell-based. The essentials: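 Cells at 70% confluence were pretreated with DMSO, given 5 or 10 μM compound for 2 h, then activated with 1 μg/mL LPS for 12 h. Cells were fixed in 4% paraformaldehyde, permeabilized with 0.25% Triton X-100 and blocked with 5% BSA. Staining used P65 antibody (1:1000, 4 °C overnight), AlexaFluor488 secondary (1:500, 1 h) and DAPI for nuclei.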

Series [7] deals with RAW264.7. The series is described as follows: Anti-inflammatory activity in mouse RAW264.7 cells assessed as inhibition of LPS-induced IL1beta production preincubated for 3 hrs followed by LPS-stimulation and measured after 24 hrs by ELISA. Format: functional, cell-based. The essentials:
as §1

Series [8] deals with T1, NF-kappa-B inhibitor alpha (Mus musculus). Put plainly: Inhibition of IkappaBalpha phosphorylation in LPS-stimulated mouse RAW264.7 cells assessed as reduction in iNOS expression preincubated for 3 hrs followed by LPS-stimulation and measured by Western blot analysis. It is filed as cell-based. The essentials:
as §2

Series [9] deals with RAW264.7. The series is described as follows: Cytotoxicity against mouse RAW264.7 cells assessed as reduction in cell viability at 100 uM after 24 hrs by CCK8 assay. Format: cell-based. Particulars: raw264.7, 24 h. The essentials:
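Cells were exposed to compound across 0–100 range for 24 h. Viability was then measured by CCK8 assay on the well supernatant, following kit instructions. Comparison was made with cells given 0 μM compound.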

Turning to `CC(=O)OC/C1=C\C[C@H]2[C@@H](/C=C(\C)C(=O)[C@@]3(O)C[C@H](C)[C@H](OC(=O)c4ccccc4)[C@@H]3[C@H]1OC(C)=O)C2(C)C`, the IC50 in the series on RAW264.7 [1] is over 100 µM; in the series with RAW264.7 [2], over 50 µM.

`C=C1[C@@H](OC(=O)c2ccccc2)C[C@H]2[C@@H](/C=C(\C)C(=O)[C@@]3(OC(C)=O)C[C@H](C)[C@H](OC(=O)c4ccccc4)[C@@H]3[C@H]1OC(C)=O)C2(C)C`: the IC50 with RAW264.7 [1] was over 100 µM; in the series on RAW264.7 [2], over 50 µM.

With `CC(=O)OC/C1=C/[C@@H]2[C@@H](O)[C@@H](C)C[C@]2(OC(C)=O)C(=O)/C(C)=C/[C@@H]2[C@H](CC1)C2(C)C`, the IC50 with RAW264.7 [1] and in the series with RAW264.7 [2] was over 50 µM each time.

`C=C1CC[C@H]2[C@@H](/C=C(\C)C(=O)[C@@]3(OC(C)=O)C[C@H](C)[C@H](OC(=O)c4ccccc4)[C@@H]3[C@H]1OC(C)=O)C2(C)C`: the IC50 is 8.3 µM in the series with RAW264.7 [1] and over 50 µM with RAW264.7 [2].

As for `CC(=O)O[C@@H]1[C@H]2[C@@H](OC(=O)Cc3ccccc3)[C@@H](C)C[C@]2(OC(C)=O)C(=O)/C(C)=C/[C@@H]2[C@H](CC[C@]13CO3)C2(C)C`, the figures for the IC50 in the series with RAW264.7 [1] and in the series with RAW264.7 [2] were 9.9 µM and over 50 µM, respectively.

With `CC(=O)O[C@]12C[C@H](C)[C@H](OC(=O)Cc3ccccc3)[C@@H]1/C=C(/CO)CC[C@H]1[C@@H](/C=C(\C)C2=O)C1(C)C`, the IC50 with RAW264.7 [1] is over 100 µM; in the series on RAW264.7 [2] it was over 50 µM.

On to `C=C1[C@H](OC(C)=O)C[C@H]2[C@@H](/C=C(\C)C(=O)[C@@]3(OC(C)=O)C[C@H](C)[C@H](OC(=O)c4ccccc4)[C@@H]3[C@H]1O)C2(C)C`, for which the IC50 in the series with RAW264.7 [1] was 4 µM; in the series with RAW264.7 [2], over 50 µM.

As for `C=C1CC[C@H]2[C@@H](/C=C(\C)C(=O)[C@@]3(OC(C)=O)C[C@H](C)[C@H](OC(=O)/C=C/c4ccccc4)[C@@H]3[C@H]1O)C2(C)C`, the inhibition entry (in the series on RAW264.7 [3]; in series [5]; in the series with RAW264.7 [7]; in [8]) was “Dose-dependent effect” each time. Further, the inhibition result in series [4] and in [6] was “Active” in each case. The IC50 in the series on RAW264.7 [1] was 3 µM; in the series with RAW264.7 [2] it was over 50 µM. Also, the Activity result in the series with RAW264.7 [9] is “Toxic”.

With `C=C1[C@H](O)C[C@H]2[C@@H](/C=C(\C)C(=O)[C@@]3(OC(C)=O)C[C@H](C)[C@H](OC(=O)c4ccccc4)[C@@H]3[C@H]1OC(C)=O)C2(C)C`, the IC50 was 5 µM with RAW264.7 [1] and over 50 µM in the series on RAW264.7 [2].

For the compound `CCCCCC(=O)O[C@H]1[C@@H](C)C[C@]2(OC(C)=O)C(=O)/C(C)=C/[C@@H]3[C@H](CC/C(CO)=C\[C@@H]12)C3(C)C`, the IC50 was 9.3 µM in the series on RAW264.7 [1] and over 50 µM with RAW264.7 [2].

Take `C=C1CC[C@H]2[C@@H](/C=C(\C)C(=O)[C@@]3(OC(C)=O)C[C@H](C)[C@H](OC(=O)c4cccnc4)[C@@H]3[C@H]1OC(C)=O)C2(C)C`: the IC50 in the series with RAW264.7 [1] was 100 µM; with RAW264.7 [2], over 50 µM.

As for `C=C1[C@@H](OC(=O)c2ccccc2)C[C@H]2[C@@H](/C=C(\C)C(=O)[C@@]3(O)C[C@H](C)[C@H](OC(=O)c4ccccc4)[C@@H]3[C@H]1OC(C)=O)C2(C)C`, the IC50 is 15.2 µM with RAW264.7 [1] and over 50 µM in the series with RAW264.7 [2].

For the compound `CC(=O)O[C@]12C[C@H](C)[C@H](O)[C@@H]1[C@H]1O[C@]1(C)CC[C@H]1[C@H](/C=C(\C)C2=O)C1(C)C`, the results for the half-maximal inhibitory concentration (IC50) in the series on RAW264.7 [1] and in the series with RAW264.7 [2] were over 100 µM and over 50 µM, respectively.

`C[C@@H]1C[C@H]2[C@@H]3CCC4=CC(=O)C=C[C@]4(C)[C@@]3(F)[C@@H](O)C[C@]2(C)[C@@]1(O)C(=O)CO` [DEXAMETHASONE]: the IC50 in the series with RAW264.7 [1] turned out to be 7.9 µM.

`CC(=O)OC/C1=C/[C@H]2[C@@H](OC(=O)[C@H](O)c3ccccc3)[C@@H](C)C[C@]2(OC(C)=O)C(=O)/C(C)=C/[C@@H]2[C@H](CC1)C2(C)C`: the IC50 with RAW264.7 [1] and in the series with RAW264.7 [2] was over 50 µM throughout.

On to `C=C1[C@@H](OC(=O)c2cccnc2)C[C@H]2[C@@H](/C=C(\C)C(=O)[C@@]3(OC(C)=O)C[C@H](C)[C@H](OC(=O)c4ccccc4)[C@@H]3[C@H]1OC(C)=O)C2(C)C`, for which the IC50 in the series on RAW264.7 [1] was 2.6 µM; in the series on RAW264.7 [2] it was over 50 µM.

As to `CC(=O)O[C@]12C[C@H](C)[C@H](OC(=O)/C=C/c3ccccc3)[C@@H]1/C=C(/CO)CC[C@H]1[C@@H](/C=C(\C)C2=O)C1(C)C`, the results for the IC50 with RAW264.7 [1] and in the series with RAW264.7 [2] were 26 µM and over 50 µM, respectively.

What is called IC50 is the concentration that gives 50% inhibition.
